Experimental data taken from ChEMBL document CHEMBL2176871, “Development of ligands at γ-aminobutyrric acid type A (GABAA) receptor subtype as new agents for pain relief” (Bioorg Med Chem, 2011).

Key:
[1] = system: Mus musculus; experiment: Anticonvulsant activity in Swiss albino mouse […] assessed as protection against intraperitoneally administered pentylenetetrazol-induced seizures at 30 mg/kg, po after 30 mins; format: functional
Summary of the method: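 Male Swiss albino mice. Compounds given po and PTZ 90 mg/kg injected 30 min later; PTZ was dissolved in 0.9% NaCl saline. Clonic generalized convulsions were recorded over 30 min. Each value is the mean of 10 mice. The methods give the PTZ route as s.c. and the table footnote gives it as ip.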

[2] = system: Mus musculus; experiment: Antihyperalgesic activity Swiss albino mouse […] assessed as licking latency time at 30 mg/kg, po after 45 mins by hot plate test (reference value: 17.9 +/- 1.1 secs); format: functional
Summary of the method: (§1)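 Hot plate at 52.5 ± 0.1 °C in non-diabetic male Swiss mice. Latency to licking of fore or hind paws was timed before dosing and every 15 min up to 60 min after oral dosing. Mice with pretest latencies below 12 s or above 18 s were excluded. Cut-off was 45 s.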

[3] = system: Mus musculus; experiment: Antihyperalgesic activity against streptozotocin-induced hyperalgesia in Swiss albino mouse […] assessed as licking latency time at 30 mg/kg, po after 30 mins by hot plate test (reference value: 9.2 +/- 0.8 secs); format: functional
[4] = system: Mus musculus; experiment: Antihyperalgesic activity Swiss albino mouse […] assessed as licking latency time at 30 mg/kg, po after 30 mins by hot plate test (reference value: 17.9 +/- 1.1 secs); format: functional; summary of the method: as §1
[5] = system: Rattus norvegicus; experiment: Antinociceptive activity in Sprague-Dawley rat mononeuropathy pain model assessed as increase in injured paw pressure at 30 mg/kg, po after 15 mins by paw pressure test relative to non-treated control; format: functional
Summary of the method: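 Chronic constriction injury: loose ligatures placed on the common sciatic nerve under chloral hydrate; contralateral sham dissection. Tested 14 days after surgery. Paw pressure applied at 32 g/s; threshold taken as the force causing the first struggle; cut-off 250 g; pretest outliers (<40 g or >75 g) excluded. Oral dosing in 10 ml/kg; read at 15, 30 and 45 min; compared with a CMC-treated group.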

[6] = system: Rattus norvegicus; experiment: Toxicity in Sprague-Dawley rat mononeuropathy pain model assessed as effect on contralateral paw pressure at 60 mg/kg, po after 15 mins by paw pressure test; format: organism-based; set-up: dose 60 mg/kg, route oral; conditions: in vivo, 0.25 h
Summary of the method: (§2)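 Same sciatic-ligation rat model, 14 days after surgery. Threshold measured on the non-operated contralateral hind paw by analgesimeter at 32 g/s; first-struggle endpoint; 250 g cut-off; pretest rats outside 40–75 g rejected. Compound given po in 10 ml/kg; readings at 15, 30 and 45 min.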

[7] = system: Rattus norvegicus; experiment: Toxicity in Sprague-Dawley rat mononeuropathy pain model assessed as effect on contralateral paw pressure at 30 mg/kg, po after 45 mins by paw pressure test; format: organism-based; set-up: dose 30 mg/kg, route oral; conditions: in vivo, 0.75 h; summary of the method: as §2
[8] = system: Rattus norvegicus; experiment: Toxicity in Sprague-Dawley rat mononeuropathy pain model assessed as effect on contralateral paw pressure at 10 mg/kg, po after 30 mins by paw pressure test; format: organism-based; set-up: dose 10 mg/kg, route oral; conditions: in vivo, 0.5 h; summary of the method: as §2
[9] = system: Rattus norvegicus; experiment: Toxicity in Sprague-Dawley rat mononeuropathy pain model assessed as effect on contralateral paw pressure at 1 mg/kg, po after 30 mins by paw pressure test; format: organism-based; set-up: dose 1 mg/kg, route oral; conditions: in vivo, 0.5 h; summary of the method: as §2

## Cc1cnn2c1n[n+]([O-])c1ccc(OCc3ccccc3)cc12
[1]
  Activity: 10%
[2]
  Time: 18.5 s
[3]
  Time: 17.6 s
[4]
  Time: 18.1 s
[5]
  Activity: 52.8 g
[6]
  Activity: 59.9 g
[7]
  Activity: 60.5 g
[8]
  Activity: 62.7 g
[9]
  Activity: 60.6 g
